The values below come from PubChem BioAssay.

Broadly, the inhibition is the drop in the measured response relative to a control, in per cent.

The nature of test [1]: inhibitors of TNFa-induced NFkB p65 translocation, primary screen, imaging, HUVEC, MLSMR starter and 10KST1 sets (AID 438;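 active means inhibition above 20% together with a positive visual image hit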;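 further: compound added about 3h40 before a 20 min TNFalpha stimulation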;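 on inhibition: signal is the nuclear over cytoplasmic p65 intensity ratio per well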). Particulars: HUVEC TNFa-induced p65 nuclear translocation; cell count: measured here: nuclei count (cytotoxicity indicator), at 2.08 µM; inhibition: at 2 µM, stronger effect = higher value, 0% TNFa-plus-vehicle, 100% no-TNFa wells.
A short description of test [2]: inhibitors of mutant huntingtin aggregation, primary screen, imaging, exon1htt(103Q)mCFP cells, high-content imaging (AID 483;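 active means visual image review flags a hit and inhibition of aggregation exceeds 20%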;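 further: compound exposure lasted 3 days before fixation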;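 on nuclei count: percent of the per-plate median nuclei count of sample wells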). To be noted: exon1htt(103Q)mCFP cell line, aggregate imaging, at 2 µM; inhibition of aggregation: stronger effect = higher value; nuclei count: measured here: cell count, toxicity.
Test [3] is described as follows: inhibitors of E-selectin induction by TNFa, primary screen, imaging, HUVEC, immunofluorescence, MLSMR starter and 10KST1 sets (AID 487;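 active means visually confirmed hit in the image check and inhibition above 20%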;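 on inhibition: signal is fraction of cell area covered by stained E-selectin grains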;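 on nuclei count: 100% = median nuclei count of all wells on the same plate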). To be noted: HUVEC TNFalpha-induced E-selectin immunofluorescence imaging, at 2 µM; inhibition: stronger effect = higher value; nuclei count: measured here: cell number, toxicity.
The target of test [4] is Voltage-gated potassium channel subunit beta-2 (Rattus norvegicus) (UniProt P62483). Put plainly: KvBeta enzyme negative modulators, primary screen, biochemical, NADPH fluorescence (AID 622;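 active means fluorescence slope higher than the sample average by over 3 SD, cut at about -0.22 in these data, passing the limit was not always enough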;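 further: slope of raw intensity against log time taken from 70 to 1610 s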). To be noted: recombinant KvBeta, 4-cyanobenzaldehyde reduction, at 10 µM, stronger effect = higher value.
Sequence of Voltage-gated potassium channel subunit beta-2 (Rattus norvegicus) (P62483 whole entry, looked up): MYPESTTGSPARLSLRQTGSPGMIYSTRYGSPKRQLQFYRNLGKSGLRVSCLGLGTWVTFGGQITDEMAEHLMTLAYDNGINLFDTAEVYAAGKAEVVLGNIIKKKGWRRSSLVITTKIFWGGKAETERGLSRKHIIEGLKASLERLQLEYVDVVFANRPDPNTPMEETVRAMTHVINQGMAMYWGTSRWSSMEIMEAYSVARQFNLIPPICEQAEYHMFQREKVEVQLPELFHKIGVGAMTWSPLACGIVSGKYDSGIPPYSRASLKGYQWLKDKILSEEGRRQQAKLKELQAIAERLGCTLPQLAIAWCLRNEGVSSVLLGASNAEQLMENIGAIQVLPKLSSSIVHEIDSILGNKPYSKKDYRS
The target is the same in test [5]. The test is described as follows: KvBeta positive modulators, primary screen, biochemical, NADPH fluorescence (AID 623;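 active means NADPH fluorescence slope more negative than the mean of all samples by about 3 SD, 99.7% confidence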;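 further: fluorescence intensity change per second fitted from 20 to 320 s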). Particulars: Recombinant KvBeta, NADPH fluorescence decrease slope, 10 min; at 10 µM; stronger effect = lower value.
Test [6] concerns the target Alpha-2C adrenergic receptor (Homo sapiens) (UniProt P18825). The test is described as follows: modulators of alpha2C/GIRK thallium flux, primary screen, cell-based, HEK293 alpha2C/GIRK1/2 (AID 624;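 active means fluorescence slope after compound addition differing from the mean of all screened samples at 99.7% confidence, in either direction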;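 further: slope of fluorescence ratio to pre-addition baseline per second over 15 to 24 s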). To be noted: thallium flux BTC fluorescence, at 10 µM, actives lie on both sides.
Test [7] in a line: inhibitors of larval lipid processing in zebrafish, primary screen, whole organism, PED6 fluorescence, gall bladder and intestine (AID 686).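 Further: larvae 5 to 7 days old with five fish per well; signal comes from phospholipase A2 cleavage of quenched PED6 carried via bile; overnight exposure to compound and PED6 before scoring.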 Particulars: Zebrafish larvae PED6 lipid processing, fluorescence scoring; screened at 20 µM (by protocol). A digest of the protocol: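 system = live zebrafish larvae aged 5-7 days, whole organism | probe or stimulus = ingested quenched lipid PED6 at 100 nM | doses = 20 µM single dose | timing = overnight exposure | detection = fluorescence microscopy with visual scoring of gall bladder and intestine | read-out = visual per-well fluorescence inhibition score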

Test [8] is described as follows: inhibitors of Sendai virus-induced IRF3 signaling, primary screen, TLR/RLR signaling modifier project, cell-based, Sendai virus stimulus, luciferase, 10K MLSCN set (AID 602276;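 active means inhibition at or above 50% at 10 µM; inactive means inhibition below 50%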;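 further: firefly luciferase from ISG56 promoter only with Renilla not read in this screen; 0% = Sendai virus plus DMSO and 100% = medium plus DMSO without virus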). To be noted: HEK293 RL24 IRF3 luciferase reporter, at 10 µM, stronger effect = higher value. (A reporter such as luciferase makes a cellular process visible.)
Test [9] can be described thus: inhibitors of poly I:C-induced TLR3 signaling, primary screen, cell-based, poly I:C stimulus, luciferase, 10K MLSCN set (AID 602277;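 active means inhibition of the reporter signal at or above 50%; inactive means inhibition below 50%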). To be noted: HEK293-TLR3 RL24 IRF3 luciferase reporter, at 10 µM, stronger effect = higher value.

The structures appear in SMILES notation. The source made the active and inactive calls.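 How the source made its calls, unless noted: active means a full or partial loss of lipid-probe fluorescence in the fish gall bladder, intestine or both, judged by eye; inactive means no fluorescence loss, or compound toxic to the fish.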

Sequence of Alpha-2C adrenergic receptor (Homo sapiens) (P18825 whole entry, looked up): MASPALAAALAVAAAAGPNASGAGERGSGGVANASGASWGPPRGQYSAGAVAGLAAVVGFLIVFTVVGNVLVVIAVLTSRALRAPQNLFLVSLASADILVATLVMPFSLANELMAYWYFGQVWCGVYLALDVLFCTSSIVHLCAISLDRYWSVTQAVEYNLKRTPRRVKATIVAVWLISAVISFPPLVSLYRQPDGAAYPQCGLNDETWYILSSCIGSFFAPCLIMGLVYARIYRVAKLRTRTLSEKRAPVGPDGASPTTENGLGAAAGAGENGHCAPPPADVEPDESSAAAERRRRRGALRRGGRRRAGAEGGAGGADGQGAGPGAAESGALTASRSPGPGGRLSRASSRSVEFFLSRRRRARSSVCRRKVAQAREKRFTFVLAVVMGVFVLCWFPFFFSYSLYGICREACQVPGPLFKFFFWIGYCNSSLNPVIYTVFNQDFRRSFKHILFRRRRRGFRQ

Consider `OC(CNCCc1ccccc1)c1ccccc1` (centres undefined), for which the cell count in test [1] amounted to 586. Also, the inhibition is 11% (inactive) in test [1], 48.6% (inactive) in [3], 11.9% (inactive) in test [8] and 15.7% (inactive) in test [9]. Besides, in test [2], the inhibition of aggregation is 14.9% (inactive). Moreover, the results for the nuclei count in test [2] and in [3] were 91.9% and 55.2%, respectively. The fluorescence slope in test [4] was -0.37 (inactive). Besides, the NADPH fluorescence slope in test [5] is -7.3e-05 (inactive). For the same compound, in test [6], the slope was 0.00466 (inactive). Besides, the call in test [7] was inactive.
For the compound `O=C(Nc1ccc2c(c1)OCO2)N1CCN(c2ncccn2)CC1`, the cell count in [1] was 342. Besides, the inhibition in test [1] was 10.3% (inactive); in test [3], -38.9% (inactive); in [8], -23.4% (inactive); in test [9] it was -41.5% (inactive). Also, in test [2], the inhibition of aggregation is -5.6% (inactive). In addition, the nuclei count turned out to be 107% in test [2] and 118% in test [3]. The fluorescence slope in test [4] is -0.421 (inactive). The NADPH fluorescence slope in test [5] is -3.9e-06 (inactive). For the same compound, the slope in test [6] is 0.00535 (inactive). Also, the outcome in test [7] was inactive.
Consider `Cn1c(C(=O)NCc2cccnc2)cc2sccc21`, for which, in test [1], the cell count was 560. The inhibition in test [1] was -4.9% (inactive); in test [3] it was -25% (inactive); in [8], -11.9% (inactive); in test [9], -21.5% (inactive). Also, the inhibition of aggregation in test [2] is 1.2% (inactive). Also, the nuclei count in test [2] came out at 104%; in [3], 110%. In test [4], the fluorescence slope was -0.436 (inactive). In addition, the NADPH fluorescence slope in test [5] was 3.4e-05 (inactive). In addition, in [6], the slope is 0.00497 (inactive). Further, the call in test [7] was inactive.
For the compound `O=C(CSc1nnc(-c2ccccn2)n1Cc1ccccc1)N1CCCC1`, in test [1], the cell count worked out at 340. Besides, the inhibition was 8.1% (inactive) in [1], 19.6% (inactive) in test [3], 3.06% (inactive) in test [8] and 2.57% (inactive) in test [9]. Also, the inhibition of aggregation in test [2] is 7.9% (inactive). Besides, the nuclei count in [2] is 112%; in [3], 97.4%. In addition, in test [4], the fluorescence slope is -0.365 (inactive). In [5], the NADPH fluorescence slope is -6.5e-05 (inactive). The slope in [6] is 0.00635 (inactive). Moreover, the compound was called inactive in [7].
`COc1ccc(Br)cc1-c1noc(-c2ccccc2)n1`: the cell count in test [1] worked out at 357. Besides, the inhibition in [1] was 3% (inactive); in test [3], -51.1% (inactive); in [8], 13.4% (inactive); in test [9], 99.2% (active). Besides, in test [2], the inhibition of aggregation is -25.4% (inactive). The nuclei count is 102% in test [2] and 109% in [3]. Also, the fluorescence slope in [4] is -0.371 (inactive). In test [5], the NADPH fluorescence slope is -6.1e-05 (inactive). The slope in [6] is 0.00662 (inactive). Besides, the call in test [7] was inactive.
`COc1ccccc1N(CC(=O)NC1CCCC1)C(=O)CCC(=O)Nc1cc(C)on1`: the cell count in test [1] worked out at 566. The inhibition is -8.6% (inactive) in test [1], -29.3% (inactive) in test [3], -11.8% (inactive) in test [8] and -11.2% (inactive) in test [9]. Besides, the inhibition of aggregation in test [2] was 10.8% (inactive). Further, the results for the nuclei count in test [2] and in [3] were 96.8% and 102%, respectively. The fluorescence slope in test [4] was -0.408 (inactive). The NADPH fluorescence slope in test [5] was -5.9e-05 (inactive). Besides, the slope in test [6] is 0.00447 (inactive). Moreover, in [7], the compound was called inactive.
With `CN(C)c1ccc(NC(=O)Nc2cccc(Cl)c2)cc1`, in test [1], the cell count is 387. For the same compound, the inhibition in [1] is 2.3% (inactive); in test [3], -10% (inactive); in [8], -43.6% (inactive); in test [9], -104% (inactive). For the same compound, in test [2], the inhibition of aggregation is 1.1% (inactive). Moreover, the nuclei count was 106% in test [2] and 109% in test [3]. In test [4], the fluorescence slope is -0.436 (inactive). Further, in [5], the NADPH fluorescence slope is -3.6e-05 (inactive). Besides, the slope in test [6] is 0.00643 (inactive). In addition, in test [7], the outcome was inactive.
As to `Clc1ccc(Cl)c(-c2nn3c(Cn4cnc5ccccc54)nnc3s2)c1`, the cell count in test [1] was 566. For the same compound, the inhibition is 15.8% (inactive) in [1], -91.4% (inactive) in test [3], 13.6% (inactive) in [8] and 13.1% (inactive) in test [9]. For the same compound, in [2], the inhibition of aggregation is -6.5% (inactive). The results for the nuclei count in [2] and in [3] were 102% and 121%, respectively. In test [4], the fluorescence slope was -0.446 (inactive). For the same compound, the NADPH fluorescence slope in test [5] is -3.8e-05 (inactive). Also, the slope in test [6] is 0.00462 (inactive). Also, the outcome in [7] was inactive.
For the compound `Cc1cc(C(=O)N2CCCc3ccccc32)no1`, in test [1], the cell count worked out at 312. The inhibition is -4.5% (inactive) in [1], -10.5% (inactive) in [3], -8.74% (inactive) in test [8] and -14.5% (inactive) in test [9]. Moreover, the inhibition of aggregation in [2] was 13% (inactive). For the same compound, the values for the nuclei count in [2] and in [3] were 77.3% and 89.2%, respectively. Besides, the fluorescence slope in test [4] was -0.39 (inactive). Also, the NADPH fluorescence slope in test [5] is -4.1e-06 (inactive). Besides, the slope in test [6] was 0.00507 (inactive). Also, the call in [7] was inactive.
Consider `Cc1csc(NC(=O)c2ccccc2C(=O)O)n1`, for which the cell count in test [1] was 418. Further, the inhibition is 9% (inactive) in test [1], -46.7% (inactive) in test [3], 5.94% (inactive) in [8] and 3.54% (inactive) in test [9]. Also, the inhibition of aggregation in test [2] was -16.7% (inactive). Moreover, the nuclei count in test [2] stood at 111%; in [3], 116%. Moreover, the fluorescence slope in test [4] was -0.358 (inactive). Moreover, the NADPH fluorescence slope in test [5] is -6.8e-05 (inactive). Also, in test [6], the slope is 0.00549 (inactive). In addition, the call in [7] was inactive.
As for `COC(=O)c1ccc(CSc2nnnn2Cc2ccccc2)cc1`, the cell count in test [1] worked out at 341. Further, the inhibition in test [1] was 3% (inactive); in [3] it was -32.4% (inactive); in [8] it was 9.31% (inactive); in test [9], 37.9% (inactive). The inhibition of aggregation in test [2] was -32.1% (inactive). Moreover, the nuclei count in test [2] amounted to 108%; in test [3], 104%. Further, the fluorescence slope in [4] is -0.322 (inactive). In addition, in test [5], the NADPH fluorescence slope was 3.4e-06 (inactive). The slope in test [6] is 0.00496 (inactive). For the same compound, in test [7], the call was inactive.
For `Cc1cccc(NC(=O)c2ccc(S(=O)(=O)N(C)C)cc2)n1`, in test [1], the cell count was determined as 290. Also, the inhibition in [1] was -5.5% (inactive); in [3], -126% (inactive); in test [8], -11.6% (inactive); in test [9], -45.9% (inactive). The inhibition of aggregation in test [2] is 4.5% (inactive). In addition, the nuclei count in test [2] came to 108%; in [3], 94.4%. Also, the fluorescence slope in test [4] is -0.318 (inactive). Further, the NADPH fluorescence slope in [5] was -2.4e-05 (inactive). The slope in test [6] is 0.00507 (inactive). For the same compound, in [7], the compound was classed as inactive.
